Screening results as filed in PubChem.
Hits are enriched below; roughly 2.9% of the tested compounds scored in any of these assays.
ATG4B inhibitor = ATG4B (human) cysteine protease inhibition. Q9Y4P1. ATG4B cleavage of LC3-PLA2, NBD-HPC fluorescence, 1 h. inhibition, % at 8.33 µM. actives 0.51% (n = 340,000). AID 504462; in the data active = inhibition above about 40%
MEKK3 PB1 HTS = raises or lowers MEK5 binding to the human MEKK3 PB1 domain; Q99759; bead-based flow cytometry, Alexa488-MEK5 binding to MEKK3; actives lie on both sides; 0 = blocked by unlabeled MEK5, 100 = vehicle; binding response (% of control), % at 10 µM; actives 1.4% (n = 290,000);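 active = binding response more than 3 SD above or below the average of its plate-row segment, actives on both sides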;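 also: Alexa488 bead fluorescence after subtracting the streptavidin-only scavenger bead signal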
B2AR ag = activates human beta-2 adrenergic receptor causing internalization. Am2.2-beta2AR cells, FAP receptor internalization, flow cytometry. AID 504454. P07550. response, % (no concentration beside the values). actives 0.43% (n = 340,000);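 active = response above a set limit, near 3 SD of response in nonfluorescent compounds, cut at about 42% in these data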
Target sequence (P07550 whole entry, looked up): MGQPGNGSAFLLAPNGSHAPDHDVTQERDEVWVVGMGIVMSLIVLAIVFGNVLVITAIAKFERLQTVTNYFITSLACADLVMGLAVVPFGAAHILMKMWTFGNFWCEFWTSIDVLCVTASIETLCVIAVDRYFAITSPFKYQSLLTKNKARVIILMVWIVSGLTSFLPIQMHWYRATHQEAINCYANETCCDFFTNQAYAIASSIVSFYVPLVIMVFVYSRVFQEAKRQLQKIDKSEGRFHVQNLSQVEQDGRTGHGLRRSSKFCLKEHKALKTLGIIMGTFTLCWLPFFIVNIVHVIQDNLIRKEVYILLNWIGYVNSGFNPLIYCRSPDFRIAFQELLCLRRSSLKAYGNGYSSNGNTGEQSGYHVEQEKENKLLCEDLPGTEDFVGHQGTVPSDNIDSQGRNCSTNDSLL
Dynein transport = blocks dynein driven cargo transport along microtubules | 3617.4 mouse cells, GR-EGFP nuclear translocation imaging; test concentration mostly 20 µM; stimulated with dexamethasone, 1 µM; stronger effect = lower value | z-score, hits read low | actives 0.47% (n = 220,000) | AID 1381;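 active = plate z-score of nuclear minus cytoplasmic receptor signal below a set negative limit, without overly bright fluorescence or cell loss, cut at about -3.5 in these data, passing the limit was not always enough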;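 also: z-score of nuclear minus cytoplasmic ring GR-EGFP intensity difference per well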
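Buffer or medium – tet-free medium with charcoal-stripped serum · Signal – automated 10x imaging of fixed Hoechst-stained cells · Also added – dexamethasone agonist, 1.0 µM final, for 30 min · Incubation – induction 48 h, compound 1 h, agonist 30 min · Read-out – GR-EGFP nuclear translocation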
MEKK2wt PB1 HTS = raises or lowers MEK5 binding to wildtype human MEKK2 PB1 domain. bead flow cytometry, Alexa488-MEK5 binding to MEKK2 WT; actives lie on both sides. binding response (% of control), % at 10 µM. actives 1.1% (n = 290,000). Q9Y2U5. AID 1531; in the data active = binding response below about 67% or above about 130%
MEKK2 mut-MEK5 = signal of MEK5 binding to mutant human MEKK2 PB1 domain. bead flow cytometry, Alexa488-MEK5 binding to MEKK2 mutant. percent response, % at 10 µM. actives 0.35% (n = 290,000). AID 1530; in the data active = percent response above about 24%, passing the limit was not always enough
Hits are given with their value; . = inactive; ? = inconclusive; / = no result shown; [ ] = another dose, or the depositor's remark.

SMILES	ATG4B inhibitor	MEKK3 PB1 HTS	B2AR ag	Dynein transport	MEKK2wt PB1 HTS	MEKK2 mut-MEK5
Cc1ccc(C(=O)N2N=C(c3cccc(NS(C)(=O)=O)c3)CC2c2cccs2)cc1 (stereo unspecified)	.	.	.	/	.	.
CCc1nnc(N/N=C/c2cc(Br)c(O)cc2O)n1N	.	.	.	/	.	.
Cc1cccc(C(=O)N2CCc3cc(-c4csc(NC(=O)CN5CCCC5)n4)ccc32)c1	.	.	.	/	.	25.0
COc1ccc(OC)c(N=c2ssnc2Cl)c1	.	.	.	-4.7	.	.
Cc1c(CN2CCC(C(=O)Nc3cccc(-c4cccc(Cl)c4)c3)CC2)cnn1C	.	.	.	/	136.0	.
O=c1c2ccccc2nc(SCc2nnc(-c3ccccc3Br)o2)n1-c1ccccc1	45.1	.	.	.	.	.
Fc1ccccc1NC(=S)NCCc1cccc(Cl)c1	.	.	.	/	.	.
CCOc1ccc(NC(=O)C2Cc3ccccc3CN2S(=O)(=O)CC)cc1 (stereo unspecified)	.	.	.	.	.	.
COc1ccc(NC(=O)c2cc(-c3cccnc3)nc3ccc(C)cc23)cc1OC	.	.	.	.	.	.
CC1CCCCN1S(=O)(=O)c1ccc(C(=O)N(CCCN(C)C)c2nc3ccc(Br)cc3s2)cc1 (stereo unspecified)	.	.	.	/	258.0	76.0
O=S(=O)(c1ccc(-c2csc(Nc3ccc(Br)cc3)n2)cc1)N1CCCC1	.	.	.	.	-4.0	.
Cn1cnnc1SCc1ccc(C(=O)N=Nc2c(O)n(C)c3ccccc23)cc1	.	.	100.1	.	.	.
CCOc1cccc2sc(N(CCN(C)C)C(=O)/C=C/c3cccs3)nc12	.	.	.	/	144.0	26.0
CC12CNCC(C)(CN(C(c3ccccc3)c3ccccc3)C1)C2	.	.	89.7	.	.	.
COc1cc(CN2CC(=O)N(c3ccc(C)c(Cl)c3)C2=S)cc(OC)c1OC	.	.	.	/	.	.
Cc1ccc(C2Cc3cc(O)c(O)cc3CN2)cc1 (stereo unspecified)	.	/	.	/	/	/
Cc1cc(=O)oc2cc(Oc3ccc(C(N)=O)cc3[N+](=O)[O-])ccc12	.	.	.	.	.	.
CCOc1ccc(CCNC(=O)CCNC(=O)c2ccccc2Cl)cc1OCC	.	.	.	/	.	.
Cc1c(C(=O)NNC(=S)Nc2cccc(Cl)c2)nnn1-c1ccccc1	.	.	.	.	.	.
COCCN(C(=O)CSc1nc2ccc(OC)cc2[nH]1)c1c(N)n(Cc2ccccc2)c(=O)[nH]c1=O	.	/	.	/	/	/
CCN(CC)CCNC(=O)C1CCN(S(=O)(=O)c2c(C)noc2/C=C/c2ccccc2F)CC1	.	.	.	/	136.0	.
Nc1ncnc2c1ncn2[C@@H]1O[C@H](CNCc2c(OCc3ccccc3F)ccc3ccccc23)[C@@H](O)[C@H]1O	/	/	.	/	/	/
COc1ccc(C(=O)/C(C#N)=N/Nc2ccc([N+](=O)[O-])cc2)cc1	.	.	46	.	.	.
Cc1ccc(NC2=C(Cl)C(=O)c3ccccc3C2=O)cc1	.	.	.	.	.	.
CN1CCC(=C2c3ccccc3CC(=O)c3sccc32)CC1	.	.	.	.	.	.
SMILES	ATG4B inhibitor	MEKK3 PB1 HTS	B2AR ag	Dynein transport	MEKK2wt PB1 HTS	MEKK2 mut-MEK5
Cc1cc(C(=O)c2ccc(C(C)(C)C)cc2)c(NC(=O)CCl)s1	.	.	96	.	.	.
COc1ccc2[nH]c3c(c2c1)CCN1C(=O)C(CC(=O)NC/C=C(\C)CCC=C(C)C)C[C@H](C(=O)N2CCOCC2)[C@@]31CCC1CCCC1 (stereo partly specified)	.	/	.	/	/	/
O=C(N/N=C/c1ccccc1)c1ccc(N2CCCC2=O)cc1	.	/	64	/	/	/
COc1ccc(CN2CCOCCOCCOCCOCC2)cc1	.	.	.	.	-3.0	.
Nc1c(C(=O)CSc2nnnn2-c2ccc(O)cc2)c(=O)[nH]c(=O)n1C1CC1	.	/	.	/	/	/
CC(=O)Nc1ccc(NC(=O)C(=O)c2cn(CC(=O)N3CCCC3)c3ccccc23)cc1	.	.	.	/	.	.
CN(CC(=O)Nc1ccc(Cl)c(C(F)(F)F)c1)C(=O)c1cn2ccccc2n1	.	/	.	/	/	/
CC#CCN1c2ccccc2[C@]23C[C@@H](C(=O)OC)N(C(=O)c4cc(C)oc4C)C2=NC(C(=O)OC)=C(C(=O)OC)[C@H]13	.	.	.	.	.	.
Cc1cc(C(=O)CSc2nnc(-c3cccc(F)c3)n2N)c(C)n1Cc1ccc2c(c1)OCO2	.	.	82	.	.	.
Fc1ccc(/C=N/Nc2nccnc2Cl)cc1	.	.	.	/	.	.
CCOC(=O)c1c(CSC(=N)N)n(-c2ccc(Br)cc2)c2cc(Br)c(OC(C)=O)cc12	.	.	.	.	143.0	.
CCOC(=O)/C=C/C(=O)OCC(=O)Nc1cccc(Br)c1	.	.	42.7	.	.	.
CC1=C(C(=O)O)N2C(=O)C(NC(=O)c3nn(C)cc3[N+](=O)[O-])C2SC1 (stereo unspecified)	.	?	.	.	?	139.0
Cc1nn(-c2ccccc2)c(C)c1NC(=O)COC(=O)Cc1cccc(C(F)(F)F)c1	.	/	.	/	/	/
CC1CC(C)CN(CCCNC(=O)c2cc3c(s2)-c2ccccc2OC3)C1 (stereo unspecified)	.	.	.	/	142.0	25.0
CC(=O)OC1COC(OC2C(O)C(C)OC(OC3C(OC4CCC5(C)C(CCC6(C)C5CC=C5C7CC(C)(C)CCC7(C(=O)O)CCC56C)C4(C)CO)OCC(O)C3O)C2O)C(O)C1OC(C)=O (stereo unspecified)	/	.	/	-5.3	.	.
COc1ccccc1NS(=O)(=O)c1cccc(NC(=O)Nc2ccc(Cl)cc2)c1	.	.	.	.	147	.
Cc1ccccc1OCC(=O)N/N=C/c1cn(Cc2ccccc2)c2ccccc12	.	.	.	.	.	.
CC(CNc1ccc(Cl)cc1)(CNc1ccc(Cl)cc1)[N+](=O)[O-]	.	/	.	/	/	/
Cn1c(N2CCN(c3ccccn3)CC2)nc2c1c(=O)n(Cc1ccccc1Cl)c(=O)n2C	.	.	.	.	.	.
COc1ccccc1NC(=O)c1c(Nc2ccccc2C)sc(C(=O)Nc2cccc(Cl)c2)c1N	.	.	.	.	-3.0	.
CN1CCN(C(c2ccc(Cl)cc2)c2cc(Cl)c3cccnc3c2O)CC1 (stereo unspecified)	.	.	.	/	137	28
O=C(c1ccccc1)C1CC=CCC1C(=O)c1ccccc1 (stereo unspecified)	.	/	43.8	/	/	/
COc1cc(OC)c(C2N(c3ccc(Cl)cc3)C(=O)C3CCCN32)cc1OC (stereo unspecified)	.	.	.	.	10	.
COc1ccc(OCC(=O)NNC(=O)c2ccccc2OCc2c(C)noc2C)cc1	.	/	.	/	/	/
O=c1/c(=C/c2ccccn2)sc2nc3ccccc3n12	.	/	.	.	/	/
CCOc1cccc2sc(N(CCCN(C)C)C(=O)c3ccc(S(=O)(=O)N(CC)Cc4ccccc4)cc3)nc12	.	.	.	/	227.0	54.0
